Sampled rows, rich in hits. Any-hit rate of the full collection: about 4.2%.
Hep lipid drop = inhibitors of hepatocyte lipid droplet formation, primary screen, imaging, high-throughput imaging, BODIPY stain | AID 1656, 2009 | AML12 mouse hepatocytes, oleate lipid droplets | inhibition, % at 6.5 µM | hit rate 0.4% among 240,000;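 active = lipid droplet intensity inhibited by at least 50%, with more than 500 cells counted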
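Material – AML12 mouse liver cells · Also added – oleate loading, 100 µM · Compound dosing – 6.5 µM single-point dosing · Times – overnight treatment with compound plus oleate · Measured by – fluorescence imaging, 20x objective, two fields per well · Read-out – percent inhibition of filter-corrected integrated lipid droplet intensity per well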
XBP1 UPR activ = activators of adaptive XBP1 UPR arm, primary screen, cell-based, CHO-XBP1 luciferase reporter, luminescence, uHTS; IRE1-XBP1 UPR activation; percent of tunicamycin response, DMSO as zero; activation, % at 20 µM; hit rate 0.33% among 330,000;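 active = versus positive control, 20 µM dose yields 30% or more activation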;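 note: 100% = tunicamycin at 10 µg/mL and 0% = DMSO only wells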
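Material: CHO cell line with stable XBP1 luciferase reporter; buffer or medium: F12 medium containing 10% fetal bovine serum; compound: single point, 20 µM final compound, 1% DMSO; incubation: 6 h treatment, 37 °C; measured by: glow luminescence from Steady-Glo reagent; evaluation: activation, % of tunicamycin; control set: tunicamycin high, DMSO low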
TMEM16A inh = TMEM16A chloride channel inhibitors, primary screen, cell-based, HTS. Anoctamin-1 (Mus musculus), Q8BHY3. HEK293 TMEM16A/YFP iodide influx fluorescence, ionomycin. normalized B-score (activity score, 25-100; higher = stronger inhibition) at 10 µM. hit rate 1.2% among 310,000;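 active = ratio plate-corrected score three or more library SD toward inhibition, starting fluorescence score within five deviations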;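 note: score derived from kinetic fluorescence span divided by baseline fluorescence per well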
Target sequence (Q8BHY3 whole entry, looked up): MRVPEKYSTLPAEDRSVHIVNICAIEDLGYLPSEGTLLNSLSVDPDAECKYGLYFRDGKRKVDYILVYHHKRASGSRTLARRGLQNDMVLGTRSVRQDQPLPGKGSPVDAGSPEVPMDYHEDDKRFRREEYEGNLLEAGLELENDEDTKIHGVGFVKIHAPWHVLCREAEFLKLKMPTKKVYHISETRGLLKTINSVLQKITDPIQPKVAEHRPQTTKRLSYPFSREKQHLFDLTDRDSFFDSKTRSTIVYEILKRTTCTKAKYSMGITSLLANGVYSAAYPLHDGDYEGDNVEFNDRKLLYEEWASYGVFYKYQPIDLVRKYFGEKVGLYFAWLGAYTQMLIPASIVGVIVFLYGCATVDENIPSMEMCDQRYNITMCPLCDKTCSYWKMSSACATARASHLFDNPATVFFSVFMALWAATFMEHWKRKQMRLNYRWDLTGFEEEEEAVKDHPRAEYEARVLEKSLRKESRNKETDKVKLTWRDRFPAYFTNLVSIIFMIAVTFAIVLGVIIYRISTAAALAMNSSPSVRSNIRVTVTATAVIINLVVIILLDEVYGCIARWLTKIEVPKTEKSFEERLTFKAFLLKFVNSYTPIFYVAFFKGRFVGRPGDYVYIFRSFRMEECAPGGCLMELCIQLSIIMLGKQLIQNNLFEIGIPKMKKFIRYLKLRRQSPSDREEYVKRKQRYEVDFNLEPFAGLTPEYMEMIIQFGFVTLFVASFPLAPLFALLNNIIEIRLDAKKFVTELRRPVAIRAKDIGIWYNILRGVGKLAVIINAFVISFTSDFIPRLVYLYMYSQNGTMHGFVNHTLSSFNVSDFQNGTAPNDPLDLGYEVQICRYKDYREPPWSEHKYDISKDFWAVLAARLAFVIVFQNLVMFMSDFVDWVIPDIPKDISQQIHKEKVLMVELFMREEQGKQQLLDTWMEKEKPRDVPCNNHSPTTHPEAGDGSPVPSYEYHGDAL
UPR CHOP act = activators of apoptotic CHOP UPR arm, primary screen, cell-based, CHO-CHOP luciferase reporter, luminescence, uHTS | UPR activation; percent of tunicamycin response over DMSO baseline | activation, % at 10 µM | hit rate 0.34% among 330,000;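 active = at 10 µM dose, activation of 40% or more, normalized to positive control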;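 note: 100% = tunicamycin at 10 µg/mL and 0% = DMSO alone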
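Assay system: CHO-CHOP cells, stable luciferase reporter of PERK-eIF2a-CHOP signalling / Buffer or medium: F12 plus 10% serum / Compound dosing: one dose, 10 µM in 0.5% DMSO / Times: 6 h compound treatment, 37 °C / Technique: luciferase luminescence / Read-out: % reporter activation, DMSO baseline versus tunicamycin full activation / Benchmarks: tunicamycin and DMSO controls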
TMEM16A act = TMEM16A chloride channel activators or potentiators, primary screen, cell-based, HTS. Anoctamin-1 (Mus musculus), Q8BHY3. HEK293 TMEM16A/YFP-H148Q/I152L, iodide quench fluorescence; hits give low values. B-score at 10 µM. hit rate 0.3% among 340,000;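 active = fluorescence-ratio B-score plate-corrected deviation score at least 3 library SD below zero, with starting fluorescence score within 5 deviations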;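 note: channel opened by trigger with iodide after compound preincubation; score built on the fluorescence ratio of max minus min over baseline; more negative score means more quench and so TMEM16A activation or potentiation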
CHOP inhibitor = inhibitors of CHOP promoter induction, primary screen, cell-based, unfolded protein response, luciferase reporter. CHO-K1 CHOP-promoter luciferase, tunicamycin-induced, 15-18 h. inhibition, % at 10 µM. hit rate 3.8% among 220,000. AID 2732, 2010;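 active = compounds that reduced the stress-induced luciferase reporter signal by more than about 70% of percent inhibition, limit read from the data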;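 note: 0% = tunicamycin plus vehicle and 100% = wells without tunicamycin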
Active calls of the source: *.

Screening CN1CCN(C(=S)SCc2nc(N)nc(Nc3ccc(F)cc3)n2)CC1 returned Hep lipid drop -1, XBP1 UPR activ 2, TMEM16A inh inactive, UPR CHOP act 2, TMEM16A act inactive and CHOP inhibitor 8.
`Cc1ccc(/C=N/c2sc3c(c2C#N)CCCCC3)o1` gave XBP1 UPR activ -7, TMEM16A inh inactive, UPR CHOP act -1, TMEM16A act inactive and CHOP inhibitor 77*.
Screening Cc1cc(C)cc(NC(=O)/C=C/c2ccc([N+](=O)[O-])s2)c1 returned Hep lipid drop -13, TMEM16A inh inactive, TMEM16A act inactive and CHOP inhibitor -21.
COc1ccccc1/C=N/NC(=O)c1ccc(NC(=O)c2cccc([N+](=O)[O-])c2)cc1 was read as Hep lipid drop 6, XBP1 UPR activ -4, TMEM16A inh inactive, UPR CHOP act 0 and CHOP inhibitor -16.
`c1ccc(-c2nc(NCc3ccco3)c3oc4ccccc4c3n2)cc1` gave XBP1 UPR activ 0, TMEM16A inh inactive, UPR CHOP act 0, TMEM16A act inactive and CHOP inhibitor 92*.
`CCN(c1ccc2c(c1)OCO2)S(=O)(=O)c1cc(Br)cc2c1N(C(C)=O)CC2` gave XBP1 UPR activ -2, TMEM16A inh inactive, UPR CHOP act -1, TMEM16A act inactive and CHOP inhibitor 46.
Cc1c(NS(=O)(=O)c2ccc3c(c2)OCCO3)cccc1-c1nc2cccnc2s1 was read as Hep lipid drop -19, XBP1 UPR activ 0, TMEM16A inh 25*, UPR CHOP act 0, TMEM16A act inactive and CHOP inhibitor 24.
S=c1[nH]nc(-c2n[nH]c3c2CCC3)n1/N=C/C=C/c1ccccc1 was read as XBP1 UPR activ 1, TMEM16A inh inactive, UPR CHOP act 0, TMEM16A act inactive and CHOP inhibitor 51.
Screening CNC(=S)Nc1ccc(N2CCN(c3ccc(C(F)(F)F)cn3)CC2)nc1 returned Hep lipid drop 0, XBP1 UPR activ -4, TMEM16A inh inactive, UPR CHOP act 1, TMEM16A act inactive and CHOP inhibitor 29.
For O=C(COC(=O)c1cc(C(F)(F)F)cc(C(F)(F)F)c1)NCc1ccc(Cl)cc1 the results were Hep lipid drop -1, XBP1 UPR activ 4, TMEM16A inh inactive, UPR CHOP act 0, TMEM16A act inactive and CHOP inhibitor 73*.
For COc1ccc(-c2csc(NC(=O)CCN3C(=O)C4CC=CCC4C3=O)n2)cc1OC (centres undefined) the results were XBP1 UPR activ 1, TMEM16A inh inactive, UPR CHOP act 1 and TMEM16A act inactive.
COc1ccc(/C(N)=N/O)cc1O was read as Hep lipid drop 23, XBP1 UPR activ -3, TMEM16A inh inactive, UPR CHOP act -1, TMEM16A act inactive and CHOP inhibitor 14.
Screening CC(C)(C)C1CCC(=NNS(=O)(=O)c2ccc(Br)cc2)CC1 (centres undefined) returned Hep lipid drop -14, XBP1 UPR activ -2, TMEM16A inh inactive, UPR CHOP act 0, TMEM16A act inactive and CHOP inhibitor 92*.
CCCCNc1c(-c2ccc(SC3CCCCC3)cc2)nc2ccccn12 was read as XBP1 UPR activ 2, TMEM16A inh inactive, UPR CHOP act 16 and TMEM16A act inactive.
Cc1c(CC(=O)O)c(=O)oc2c(C)c(OCc3nn[nH]n3)ccc12 was read as Hep lipid drop 4, XBP1 UPR activ 1, TMEM16A inh inactive, UPR CHOP act -1, TMEM16A act -4.9* and CHOP inhibitor 9.
Screening FC(F)(F)c1cnc(NNC(=S)Nc2ccc(Cl)cc2)c(Cl)c1 returned Hep lipid drop -56, XBP1 UPR activ 2, TMEM16A inh 25*, UPR CHOP act 6, TMEM16A act inactive and CHOP inhibitor 99*.
Screening CC(=O)C[C@@H](O)CC(=O)[C@@H]1OC(=O)[C@H](C)CCCCc2ccccc21 returned XBP1 UPR activ 0 and UPR CHOP act 0.
`O=C(c1ccc(Cl)cc1[N+](=O)[O-])N(Cc1ccccc1)Cc1ccccc1` gave Hep lipid drop -19, XBP1 UPR activ 0, TMEM16A inh inactive, UPR CHOP act -1 and CHOP inhibitor 73*.
For Cc1cc(OC(C)C)nc(-c2ccccc2O)n1 the results were Hep lipid drop 10, XBP1 UPR activ 0, TMEM16A inh inactive, UPR CHOP act 0, TMEM16A act inactive and CHOP inhibitor 64.
For CCc1cccc2c(C(=O)Cn3nnc(-c4ccc(OC)c(OC)c4)n3)c[nH]c12 the results were Hep lipid drop 0, XBP1 UPR activ -3, TMEM16A inh inactive, UPR CHOP act -1, TMEM16A act inactive and CHOP inhibitor 72*.
For Cc1cc(/C=C2\SC(=O)N(CC(=O)Nc3ccccc3F)C2=O)c(C)n1C the results were Hep lipid drop 8, XBP1 UPR activ -1, TMEM16A inh inactive, UPR CHOP act 5, TMEM16A act inactive and CHOP inhibitor 85*.
CCCc1cc(=O)oc2cc(OCC(=O)N3CCN(C(=O)C4COc5ccccc5O4)CC3)ccc12 (centres undefined) was read as Hep lipid drop -12, XBP1 UPR activ 0, TMEM16A inh inactive, UPR CHOP act 1 and TMEM16A act inactive.
COC(=O)c1nc(NC(=O)c2cc(OC)c(OC)c(OC)c2)n[nH]1 was read as Hep lipid drop 1, XBP1 UPR activ -6, TMEM16A inh inactive, UPR CHOP act -1 and TMEM16A act inactive.
Cc1c2c(nc3ccccc13)CCC(C(C)(C)C)C2 (centres undefined) was read as Hep lipid drop 4, XBP1 UPR activ 5, TMEM16A inh inactive, UPR CHOP act 4, TMEM16A act inactive and CHOP inhibitor 72*.
CC(=O)Nc1ccc(S(=O)(=O)N2CCC(NC(=O)C(Cc3ccccc3F)NC(C)=O)CC2)cc1 (centres undefined) was read as Hep lipid drop -21, XBP1 UPR activ -1, UPR CHOP act 1 and TMEM16A act inactive.
Cc1cc(NC(=O)Cn2nc(-c3ccccc3F)ccc2=O)ccc1-n1cnnn1 was read as XBP1 UPR activ -2, TMEM16A inh inactive, UPR CHOP act 0, TMEM16A act inactive and CHOP inhibitor 72*.
For Oc1ccccc1CN(Cc1ccco1)CC(O)COCc1ccc(Cl)cc1 (centres undefined) the results were Hep lipid drop 4, XBP1 UPR activ -3, TMEM16A inh inactive, UPR CHOP act -2, TMEM16A act inactive and CHOP inhibitor 84*.
For COc1ccc(/C=N/NC(=O)CCn2cnc(-c3ccccc3)c2-c2ccccc2)cc1 the results were Hep lipid drop inconclusive, XBP1 UPR activ 15, TMEM16A inh inactive, UPR CHOP act 2, TMEM16A act inactive and CHOP inhibitor 57.

High-throughput results: PubChem, several laboratories
